TRPC4 block = TRPC4 (mouse) channel inhibition; Q9QUQ5; HEK293 TRPC4beta/mu-opioid, DAMGO-evoked Fluo4 calcium flux; active compounds read low; B-score at 10 µM; actives 0.39% (n = 300,000);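 active = B-score over 3 SD under the library average, no early fluorescence shift, positive overall ratio signal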
Target sequence (Q9QUQ5 whole entry, looked up): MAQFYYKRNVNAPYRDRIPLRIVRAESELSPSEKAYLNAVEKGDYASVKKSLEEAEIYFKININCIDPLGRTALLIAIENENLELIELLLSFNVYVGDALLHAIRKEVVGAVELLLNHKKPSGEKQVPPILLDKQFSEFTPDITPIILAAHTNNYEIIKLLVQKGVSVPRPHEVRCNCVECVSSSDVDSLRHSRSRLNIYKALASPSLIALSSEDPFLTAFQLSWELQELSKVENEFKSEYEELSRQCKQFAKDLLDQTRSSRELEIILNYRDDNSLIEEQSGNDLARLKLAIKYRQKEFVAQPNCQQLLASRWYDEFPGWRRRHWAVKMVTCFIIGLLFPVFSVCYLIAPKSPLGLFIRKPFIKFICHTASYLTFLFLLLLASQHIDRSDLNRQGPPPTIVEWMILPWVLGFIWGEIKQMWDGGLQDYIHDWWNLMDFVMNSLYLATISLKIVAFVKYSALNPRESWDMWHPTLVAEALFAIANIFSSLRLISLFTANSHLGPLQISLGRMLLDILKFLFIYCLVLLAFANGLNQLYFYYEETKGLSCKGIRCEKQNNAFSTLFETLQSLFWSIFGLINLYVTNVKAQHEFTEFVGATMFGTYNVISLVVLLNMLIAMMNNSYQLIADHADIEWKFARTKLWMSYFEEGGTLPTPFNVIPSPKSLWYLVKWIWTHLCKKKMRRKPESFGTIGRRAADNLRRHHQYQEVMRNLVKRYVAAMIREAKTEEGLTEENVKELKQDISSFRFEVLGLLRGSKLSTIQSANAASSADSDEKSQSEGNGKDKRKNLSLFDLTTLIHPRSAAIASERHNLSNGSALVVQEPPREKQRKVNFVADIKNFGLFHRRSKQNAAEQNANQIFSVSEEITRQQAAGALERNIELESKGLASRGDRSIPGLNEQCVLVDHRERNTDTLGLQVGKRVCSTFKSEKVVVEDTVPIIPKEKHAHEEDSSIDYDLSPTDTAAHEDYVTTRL
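Assay system: HEK293 cells with stable TRPC4beta plus mu-opioid receptor expression. Dosing: single dose. Measured by: Fluo4 Ca2+ flux fluorescence. Also added: DAMGO in two steps, submaximal then maximal. Read-out: B score from integrated Fluo4 fluorescence ratio.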
TRPC4 agonist = opens the mouse TRPC4 cation channel. Q9QUQ5. HEK293 TRPC4beta/mu-opioid, Fluo4 calcium fluorescence; active compounds read high. B-score at 10 µM. actives 0.49% (n = 310,000). AID 2237;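 active = B-score above 5 SD of library B-scores, and initial fluorescence ratio not above library mean plus 5 SD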;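 also: positive B-score marks a calcium rise read as TRPC4 activation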
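system = HEK293 cells stably co-expressing mouse TRPC4beta and mu-opioid receptor | schedule = Fluo4 dye loading 45 min at room temperature, 110 s recording | measure = B-scored integrated calcium fluorescence ratio | signal = Fluo4 calcium-sensitive dye fluorescence, kinetic, 1 Hz baseline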
TRPC6 activator = mouse TRPC6 channel activation | AID 2550 | Q61143 | B-score at 10 µM | HEK293-TRPC6 membrane potential dye fluorescence; active compounds read high | actives 0.13% (n = 310,000);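 active = B-score of the integrated fluorescence ratio above library mean plus 3 SD, and starting fluorescence ratio within library mean plus 5 SD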;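 also: higher score means more depolarization so channel activation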
TRPC4 potent = TRPC4 (mouse) allosteric potentiation; Q9QUQ5; HEK293 TRPC4beta/mu-opioid, DAMGO EC20, Fluo-4 Ca2+ flux; active compounds read high; B-score at 10 µM; actives 0.42% (n = 310,000);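 active = B-score of calcium response area above 5 SD of library B-scores, with initial fluorescence ratio within 5 SD of library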;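 also: B-score of integrated fluorescence ratio over time as area under calcium response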
TRPC6 inh = inhibitors of mouse TRPC6 channel. HEK293-TRPC6, membrane potential dye, ACh-evoked depolarization; active compounds read low. B-score at 10 µM. Q61143. actives 1.1% (n = 310,000);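 active = B-score under library mean minus 3 SD, initial fluorescence not abnormally high, positive integrated signal ratio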;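 also: B-score derived from integrated fluorescence ratio over the kinetic read; more negative B-score means stronger inhibition of depolarization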
TRPC4 spec 2 = second selectivity test of TRPC6 inhibitors: effect on mouse TRPC4. AID 2776. HEK293 TRPC4/MOR, membrane potential dye fluorescence; channel activated by saturating DAMGO dose. shares compounds with TRPC6 inh. inhibition, % at 10 µM. actives 42% (n = 920);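 active = compounds whose fluorescence signal differed from control wells by over 3 SD, either direction, in both duplicate plates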
TRPC4 spec = mouse TRPC4 off-target activity of TRPC6 inhibitors | shares compounds with TRPC6 inh | HEK293 TRPC4/mu-opioid, membrane potential fluorescence | activity change, negative = inhibition, % at 10 µM | actives 61% (n = 920);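 active = rise or fall in signal beyond 3 SD of buffer-only wells in both replicate plates, either sign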;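 also: integrated kinetic ratio of fluorescence range over baseline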
HEK293 MPD ctr 2-1 = second check of TRPC6 inhibitor effects in parental HEK293 cells; shares compounds with TRPC6 inh; parental HEK293 membrane potential dye fluorescence; maximal acetylcholine challenge after compound addition; signal change vs control, % at 10 µM; actives 31% (n = 920); AID 2779;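 active = membrane potential signal moving either way by over 3 SD of the maximum-effect control, in both duplicate plates, meaning non-specific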
HEK293 MPD ctr-1 = parental HEK293 nonspecific activity of TRPC6 inhibitors | parental HEK293 membrane potential dye fluorescence | shares compounds with TRPC6 inh | membrane potential signal change, % at 10 µM | actives 60% (n = 920);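 active = membrane potential signal shifting up or down by more than 3 SD of buffer-only wells, on both duplicate plates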
HEK293 MPD ctr-2 = parental HEK293 nonspecific activity of TRPC6 modulators. actives 51% (n = 2,400). membrane potential signal change, % at 10 µM. shares compounds with TRPC6 inh. AID 488924. membrane potential dye fluorescence;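 active = membrane potential signal moves up or down beyond 5 SD from buffer-only wells, on both duplicate plates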
HEK293 MPD ctr 2-2 = second counter-screen for TRPC6 modulators: effect in parental HEK293 cells; actives 14% (n = 2,400); membrane potential dye fluorescence; after compound, maximal acetylcholine stimulation; shares compounds with TRPC6 inh; inhibition, % at 10 µM; AID 488926;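 active = membrane potential signal drops by more than 5 SD from the mean control signal, in both duplicate plates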;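 also: plate controls were acetylcholine ECmax control wells for no effect and buffer only wells for full effect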
TRPC4 ctr mod = selectivity of TRPC6 modulators against mouse TRPC4; shares compounds with TRPC6 inh; HEK293 TRPC4/mu-opioid, membrane potential fluorescence; percent change from control (negative = decrease, positive = increase), % at 10 µM; actives 69% (n = 2,400);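 active = membrane potential signal moved up or down beyond 5 SD of buffer control wells, in both duplicate plates, actives on both sides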;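 also: plate controls were assay buffer wells for no effect and DAMGO maximal-effect wells for full effect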
TRPC4 ctr inh 2 = mouse TRPC4 off-target activity of TRPC6 modulators, second screen. actives 55% (n = 2,400). HEK293 TRPC4/mu-opioid, membrane potential dye fluorescence; stimulated with maximal-effect DAMGO. shares compounds with TRPC6 inh. AID 488928. inhibition, % at 10 µM;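 active = drop in membrane potential signal beyond 5 SD of the control wells in both duplicate plates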;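 also: TRPC4 counter screen for TRPC6 hits run under conditions tuned for TRPC6 not TRPC4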
TRPC6 inh conf = mouse TRPC6 inhibitor confirmation | shares compounds with TRPC6 inh | HEK293-TRPC6, membrane potential dye, ACh-evoked depolarization | inhibition, % at 10 µM | actives 43% (n = 3,300) | AID 488960;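 active = fluorescence ratio falls more than 5 SD below the full-stimulation control mean, in both duplicate runs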;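 also: integrated fluorescence ratio of peak minus minimum over baseline after agonist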
TRPC6 act conf = confirmation of mouse TRPC6 activators | shares compounds with TRPC6 inh | HEK293-TRPC6 membrane potential dye fluorescence, FDSS | activation, % at 10 µM | actives 11% (n = 2,800) | AID 488961;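 active = ratio signal rise beyond 5 SD above unstimulated control wells' mean, seen in both duplicate runs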;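 also: plate controls were buffer EC0 wells for no effect and acetylcholine ECmax response for full effect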
An asterisk follows results filed as active; i = inactive; . = no result shown. Rows were chosen to be rich in hits. Some 2.3% of all compounds tested hit in one or more screens of this group.

SMILES	TRPC4 block	TRPC4 agonist	TRPC6 activator	TRPC4 potent	TRPC6 inh	TRPC4 spec 2	TRPC4 spec	HEK293 MPD ctr 2-1	HEK293 MPD ctr-1	HEK293 MPD ctr-2	HEK293 MPD ctr 2-2	TRPC4 ctr mod	TRPC4 ctr inh 2	TRPC6 inh conf	TRPC6 act conf
Cc1ccccc1-c1nc(CN2CCC(C(=O)NCc3ccco3)CC2)c(C)o1	i	i	i	i	i	.	.	.	.	.	.	.	.	.	.
CC1CCCN(C(=O)c2ccc3c(c2NCCO)C(=O)c2ccccc2C3=O)C1 (configuration not stated)	i	i	i	i	-5.92*	.	.	.	.	-235.0%*	i	-36.0%*	68.5%*	49.0%*	i
CC(C)c1ccc(NC(=O)CNCC(c2ccccc2)N(C)C)cc1 (configuration not stated)	i	i	i	i	i	.	.	.	.	.	.	.	.	.	.
O=C(C1CC1)N1CCCC(c2ccc(Cl)cc2)=N1	i	i	i	i	-6.95*	i	9.6%*	i	5.5%*	.	.	.	.	i	.
Cc1nc2ncnn2c(N2CCN(c3cccc(C(F)(F)F)c3)CC2)c1C	i	i	12.6*	i	i	.	.	.	.	338.5%*	i	65.0%*	i	i	129.5%*
CN(C)c1cc(NC(=O)CN2CCCC2)c2ccccc2n1	i	i	i	i	-7.16*	65.5%*	-19.5%*	i	-323.5%*	.	.	.	.	i	i
CCc1nnc(NC(=O)CSc2nnc(-c3ccccc3OC)n2-c2ccc(C)cc2)s1	i	i	i	i	i	.	.	.	.	.	.	.	.	.	.
COc1ccc(Cl)cc1Nc1nc(N)c2ccccc2n1	i	i	i	i	-10.8*	46.5%*	-20.0%*	i	-185.0%*	.	.	.	.	80.9%*	i
Cn1c(=O)c2cc(S(=O)(=O)NCCC(=O)NCCC3=CCCCC3)ccc2n(C)c1=O	i	i	i	i	i	.	.	.	.	.	.	.	.	.	.
COCCNC(=S)Nc1ccc2nc(N3CCOCC3)cc(C)c2c1	i	i	i	i	i	.	.	.	.	.	.	.	.	.	.
CCOc1ccccc1Nc1ncnc2ccc(Br)cc12	i	i	i	i	i	.	.	.	.	.	.	.	.	.	.
O=C(NC1CC1)c1c[nH]c2ccc(S(=O)(=O)Nc3cccc(C(F)(F)F)c3)cc2c1=O	i	i	i	i	-5.22*	.	.	.	.	i	i	i	i	i	.
OC(C#CCN1CCCCC1)(c1ccccc1)c1ccccc1	i	i	i	i	-7.45*	i	1.1%*	-27.5%*	2.4%*	.	.	.	.	81.0%*	i
O=C(Nc1nnc(-c2ccccc2Cl)o1)c1ccc(S(=O)(=O)N2CCCCCC2)cc1	i	71*	i	i	-6.29*	.	.	.	.	i	i	-10.5%*	i	i	i
Cc1ccccc1NC1=C/C(=N\S(=O)(=O)c2ccc(C(=O)O)cc2)c2ccccc2C1=O	i	i	i	i	i	.	.	.	.	.	.	.	.	.	.
COc1ccc(C2C3=C(CC(C)(C)CC3=O)Oc3ncn(Cc4ccccc4)c(=N)c32)cc1 (configuration not stated)	i	i	i	i	-5.44*	.	.	.	.	145.5%*	i	21.5%*	69.0%*	54.0%*	.
Cc1ccccc1-n1nc(C(=O)c2cccs2)cc(-c2nc3ccccc3[nH]2)c1=N	i	i	i	i	-11.3*	66.0%*	-9.6%*	i	i	.	.	.	.	i	i
CCN(CC)CCn1c(NC(=O)c2ccccc2O)nc2ccccc21	i	i	i	i	-11.6*	19.5%*	-26.2%*	3.5%*	-336.0%*	.	.	.	.	88.2%*	i
Cc1ccc(S(=O)(=O)Nc2ccc3c(c2)nc(CCN2CCCCC2)n3C)cc1	i	i	i	i	i	.	.	.	.	.	.	.	.	.	.
O=C(OCc1ccc(Br)cc1F)c1cc2ccccc2oc1=O	i	i	i	i	i	.	.	.	.	.	.	.	.	.	.
O=C(Nc1cccc(S(=O)(=O)N2CCCCC2)c1)c1c2c(nc3ccccc13)CCN(Cc1ccccc1)C2	i	i	i	i	-5.35*	.	.	.	.	i	i	i	i	i	i
Cn1c(/C=C/c2ccccc2)nc2ccccc21	i	i	i	i	-7.92*	23.0%*	3.3%*	i	-204.0%*	.	.	.	.	i	i
Cc1cc(C)n2nc(C(=O)N/N=C/c3ccco3)nc2n1	i	i	i	i	-6.56*	.	.	.	.	-275.0%*	i	-50.0%*	32.5%*	i	i
O=C(CSc1nnc(-c2cccs2)n1CC1CCCO1)N1CCCC1 (configuration not stated)	i	i	i	i	i	.	.	.	.	.	.	.	.	.	.
C/C(=N\Nc1nc2c(s1)CCCC2)c1ccccc1	i	i	i	i	i	.	.	.	.	.	.	.	.	.	.
CN(C)C(C)(C)/C=C/C(O)(c1ccccc1)c1ccccc1	i	i	i	i	-8.04*	i	i	-7.0%*	0.3%*	.	.	.	.	54.1%*	i
COc1ccccc1CNC(=O)COC(=O)c1cc([N+](=O)[O-])ccc1N1CCOCC1	i	i	i	i	-5.07*	.	.	.	.	i	i	14.0%*	i	i	.
COc1ccc(CNc2nc3ccccc3n2CCN2CCCCC2)cc1	i	i	i	i	i	.	.	.	.	.	.	.	.	.	.

Bioassay records: PubChem BioAssay, Johns Hopkins Ion Channel Center
